According to ChEMBL document CHEMBL4316611, “Design, synthesis and evaluation of novel (S)-tryptamine derivatives containing an allyl group and an aryl sulfonamide unit as anticancer agents” (Bioorg Med Chem Lett, 2019):

How the values were obtained:
HepG2 [1] = assay: Induction of apoptosis in human HepG2 cells assessed as viable cells level at 20 uM incubated for 48 hrs by Annexin V-FITC/propidium iodide staining based flow cytometry (reference value: 94.56%); format: functional
HepG2 [2] = assay: Induction of apoptosis in human HepG2 cells assessed as early apoptotic cells level at 10 uM incubated for 48 hrs by Annexin V-FITC/propidium iodide staining based flow cytometry (reference value: 2.89%); format: functional
HepG2 [3] = assay: Induction of apoptosis in human HepG2 cells assessed as late apoptotic cells level at 30 uM incubated for 48 hrs by Annexin V-FITC/propidium iodide staining based flow cytometry (reference value: 2.02%); format: functional
HepG2 [4] = assay: Induction of apoptosis in human HepG2 cells assessed as late apoptotic cells level at 20 uM incubated for 48 hrs by Annexin V-FITC/propidium iodide staining based flow cytometry (reference value: 2.02%); format: functional
HeLa = assay: Cytotoxicity in human HeLa cells assessed as reduction in cell viability incubated for 48 hrs by MTT assay; format: functional, cell-based
Outline: (§1)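 MTT viability assay; cells exposed continuously to compounds for 48 h. IC50 values reported as mean ± SD. Cisplatin served as positive control.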

HepG2 [5] = assay: Cytotoxicity in human HepG2 cells assessed as reduction in cell viability incubated for 48 hrs by MTT assay; format: functional, cell-based; conditions: HepG2, 48 h; outline: as §1
HepG2 [6] = assay: Induction of apoptosis in human HepG2 cells assessed as early apoptotic cells level at 30 uM incubated for 48 hrs by Annexin V-FITC/propidium iodide staining based flow cytometry (reference value: 2.89%); format: functional
CNE = assay: Cytotoxicity in human CNE1 cells assessed as reduction in cell viability incubated for 48 hrs by MTT assay; format: functional, cell-based; outline: as §1
HepG2 [7] = assay: Induction of apoptosis in human HepG2 cells assessed as early apoptotic cells level at 20 uM incubated for 48 hrs by Annexin V-FITC/propidium iodide staining based flow cytometry (reference value: 2.89%); format: functional
HepG2 [8] = assay: Induction of cell cycle arrest in human HepG2 cells assessed as accumulation at G1 phase incubated for 24 hrs by propidium iodide staining based flow cytometry; format: functional
HepG2 [9] = assay: Inhibition of colony formation in human HepG2 cells at 7.5 uM incubated for 14 days by Giemsa staining based assay; format: functional; conditions: HepG2, 336 h
Outline: (§2)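 Colony formation assay: cells exposed at 0, 2.5, 5 and 7.5 μM for 2 weeks. Colonies imaged and quantified by image analysis. Inhibition rate expressed as mean ± SD against control.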

HepG2 [10] = assay: Inhibition of colony formation in human HepG2 cells incubated for 14 days by Giemsa staining based assay; format: functional, cell-based; outline: as §2
HepG2 [11] = assay: Induction of apoptosis in human HepG2 cells assessed as necrotic cells level at 20 uM incubated for 48 hrs by Annexin V-FITC/propidium iodide staining based flow cytometry (reference value: 0.53%); format: functional
HepG2 [12] = assay: Induction of apoptosis in human HepG2 cells assessed as necrotic cells level at 30 uM incubated for 48 hrs by Annexin V-FITC/propidium iodide staining based flow cytometry (reference value: 0.53%); format: functional
HepG2 [13] = assay: Induction of cell cycle arrest in human HepG2 cells assessed as accumulation at G1 phase at 15 uM incubated for 24 hrs by propidium iodide staining based flow cytometry (reference value: 39.79%); format: functional
HepG2 [14] = assay: Induction of cell cycle arrest in human HepG2 cells assessed as accumulation at G1 phase at 35 uM incubated for 24 hrs by propidium iodide staining based flow cytometry (reference value: 39.79%); format: functional
HepG2 [15] = assay: Induction of apoptosis in human HepG2 cells assessed as viable cells level at 10 uM incubated for 48 hrs by Annexin V-FITC/propidium iodide staining based flow cytometry (reference value: 94.56%); format: functional
HepG2 [16] = assay: Induction of apoptosis in human HepG2 cells assessed as necrotic cells level at 10 uM incubated for 48 hrs by Annexin V-FITC/propidium iodide staining based flow cytometry (reference value: 0.53%); format: functional
HepG2 [17] = assay: Induction of apoptosis in human HepG2 cells assessed as viable cells level at 30 uM incubated for 48 hrs by Annexin V-FITC/propidium iodide staining based flow cytometry (reference value: 94.56%); format: functional
A549 = assay: Cytotoxicity in human A549 cells assessed as reduction in cell viability incubated for 48 hrs by MTT assay; format: functional, cell-based; conditions: A549, 48 h; outline: as §1
HepG2 [18] = assay: Induction of cell cycle arrest in human HepG2 cells assessed as accumulation at G1 phase at 25 uM incubated for 24 hrs by propidium iodide staining based flow cytometry (reference value: 39.79%); format: functional
HepG2 [19] = assay: Induction of apoptosis in human HepG2 cells assessed as late apoptotic cells level at 10 uM incubated for 48 hrs by Annexin V-FITC/propidium iodide staining based flow cytometry (reference value: 2.02%); format: functional

SMILES: C=CC[C@@H](Cc1c[nH]c2ccccc12)NS(=O)(=O)c1c(C(C)C)cc(C(C)C)cc1C(C)C
- Activity (HepG2 [1]): 73.08%
- Activity (HepG2 [2]): 6.63%
- Activity (HepG2 [3]): 20.25%
- Activity (HepG2 [4]): 4.85%
- IC50 (HeLa): 16.5 µM
- IC50 (HepG2 [5]): 16.5 µM
- Activity (HepG2 [6]): 53.46%
- IC50 (CNE): 18.3 µM
- Activity (HepG2 [7]): 21.29%
- Activity (HepG2 [8]): Dose-dependent effect
- inhibition at 7.5 µM (HepG2 [9]): 95%
- inhibition (HepG2 [10]): Dose-dependent effect
- Activity (HepG2 [11]): 0.75%
- Activity (HepG2 [12]): 0.91%
- Activity (HepG2 [13]): 44.89%
- Activity (HepG2 [14]): 53.35%
- Activity (HepG2 [15]): 89.7%
- Activity (HepG2 [16]): 0.69%
- Activity (HepG2 [17]): 25.38%
- IC50 (A549): 18.7 µM
- Activity (HepG2 [18]): 48.82%
- Activity (HepG2 [19]): 2.96%
